# Bioassay records as filed in PubChem BioAssay.
# Rev-erbA mod – modulates human Rev-erb alpha binding to DNA. P20393. Rev-erbα–FITC-DNA binding, fluorescence polarization, 90 min. activity, % at 10 µM. actives 0.79% (n = 370,000). AID 1259318;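 active = activity above about 14%, limit read from the data; passing the limit was not always enough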;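 also: 0% = DMSO wells with 35 nM protein and 100% = DMSO wells with 750 nM protein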
# Target sequence (P20393 whole entry, looked up): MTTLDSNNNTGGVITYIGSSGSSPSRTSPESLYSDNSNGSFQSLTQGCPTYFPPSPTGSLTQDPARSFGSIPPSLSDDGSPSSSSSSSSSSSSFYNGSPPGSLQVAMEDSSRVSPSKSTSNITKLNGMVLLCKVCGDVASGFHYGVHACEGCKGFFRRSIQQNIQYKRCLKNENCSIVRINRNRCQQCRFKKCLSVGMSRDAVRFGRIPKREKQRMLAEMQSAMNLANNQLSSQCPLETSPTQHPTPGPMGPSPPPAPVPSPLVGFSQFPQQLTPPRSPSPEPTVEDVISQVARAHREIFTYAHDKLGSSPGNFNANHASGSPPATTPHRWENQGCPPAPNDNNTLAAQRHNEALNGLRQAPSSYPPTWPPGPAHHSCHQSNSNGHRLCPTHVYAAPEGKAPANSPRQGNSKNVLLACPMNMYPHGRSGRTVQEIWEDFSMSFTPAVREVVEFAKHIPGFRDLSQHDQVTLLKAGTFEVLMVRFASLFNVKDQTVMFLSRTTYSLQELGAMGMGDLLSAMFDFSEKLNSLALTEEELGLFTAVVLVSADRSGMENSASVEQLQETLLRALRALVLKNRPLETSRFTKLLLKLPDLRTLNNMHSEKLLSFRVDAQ
# NR2E3 ag-1 – human photoreceptor-specific nuclear receptor agonism; actives 0.35% (n = 360,000); Q9Y5X4; CHO-S Gal4-NCOR/VP16-NR2E3 two-hybrid, luciferase; AID 602229; inhibition of corepressor binding, % at 3.98 µM;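 active = inhibition above the mean of all tested compounds plus 3 SD, cut at about 70% in these data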;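 also: 0% = DMSO with NR2E3 transfected cells and 100% = cells lacking NR2E3 construct; higher means lower luciferase signal from less NR2E3 corepressor binding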
# NR2E3 ag-2 – agonists of human nuclear receptor NR2E3; GST-NR2E3/biotin-RetCOR TR-FRET, 1536-well; actives 0.12% (n = 320,000); inhibition of corepressor binding, % at 4.78 µM; AID 2300; Q9Y5X4;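 active = percent inhibition above the cutoff of mean plus 3 SD of all tested compounds, set per screening campaign, cut at about 20% in these data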;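 also: 0% = DMSO wells and 100% = biotin wells as full block of FRET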
#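 system = GST-tagged NR2E3 plus biotinylated RetCOR corepressor | input = 1.35 nM GST-NR2E3 | also added = 7 nM biotin-RetCOR | schedule = 5 h incubation at 4 °C | measured by = TR-FRET with europium anti-GST and streptavidin-D2, 340 nm excitation | read-out = percent loss of FRET ratio relative to control wells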
# PG9 binder – binds the HIV-1 gp120 antibody PG9 | TR-FRET gp120-PG9 antibody binding | inhibition, % at 6.7 µM | actives 0.43% (n = 360,000); in the data active = inhibition above about 8.5%
# NR1D1 mod conf – Rev-erb alpha (human) modulation, hit confirmation; shares compounds with Rev-erbA mod; Rev-erb alpha FITC-DNA binding, fluorescence polarization, 90 min; activation, % at 25 µM; actives 61% (n = 3,000);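 active = activation at or above a set limit, or at least 3 SD above the negative control mean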;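 also: 0% = 35 nM protein with DMSO and 100% = 750 nM protein high control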
# RORg counter – affects RORgamma DNA binding in a Rev-erb alpha counter-screen; IC50, µM; shares compounds with Rev-erbA mod; purified RORgamma protein-FITC-DNA binding, fluorescence polarization; actives 8% (n = 910);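 active = Compounds whose fitted half-maximal concentration for disrupting protein-DNA binding is below 10 micromolar; the record names Rev-erb in its text, so the target is in doubt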
# Starred values were filed as active, the others as inactive; i = inactive; x = no result given. Hits are enriched below; roughly 1.4% of the tested compounds scored in any of these assays.
SMILES,Rev-erbA mod,NR2E3 ag-1,NR2E3 ag-2,PG9 binder,NR1D1 mod conf,others
CCCCCCCCCC(=O)OC1(c2ccc(Cl)cc2)CCN(CCCC(=O)c2ccc(F)cc2)CC1,-7,x,x,x,x,
CSc1ccc(CN2CCC(C)(Oc3ccc(-n4ccnc4)cc3)C2)cc1 (stereo not drawn),3,14,x,-1,x,
COc1ccc(NC(=O)C2CCCN(S(=O)(=O)c3ccc4[nH]c(=O)ccc4c3)C2)cc1OC (stereo not drawn),23*,13,0,7,0,
COC(=O)c1c(-c2ccccc2)csc1NC1=NS(=O)(=O)c2ccccc21,31*,-119,1,-2,12,
CC1CN(C(=O)c2cc(S(=O)(=O)N3CCN(c4ccccc4)CC3)ccc2Cl)CC(C)O1 (stereo not drawn),-7,10,-2,0,x,
COc1ccc(-c2cc(-c3ccc(O)cc3)nc(N)c2C#N)cc1,2,-22,2,3,x,
COc1ccc(C2C(C)C(=O)C(C)C(c3ccc(OC)cc3)N2N=O)cc1 (stereo not drawn),6,20,x,0,x,
COc1ccc(C(=O)Nc2nc(C)c(C(C)=O)s2)cc1S(=O)(=O)N1CCOCC1,58*,-29,3,0,144*,RORg counter=>40
O=C(O)C1C=CCC(C(=O)O)C1 (stereo not drawn),0,6,x,-2,x,
COc1ccc(/C=C/C(=O)NC(=S)N2CCN(c3ccccc3OC)CC2)cc1,48*,-39,1,-5,39*,RORg counter=>40
COc1cccc(-c2nc(CS(=O)(=O)CC(=O)Nc3cccc(C)c3C)c(C)o2)c1,19*,25,4,1,9,
Cc1ccc(C([O-])=C(C(=S)NCc2ccccc2)[n+]2cccc(CO)c2)cc1[N+](=O)[O-],1,13,x,0,x,
Cc1ccc(-c2nnc(N3CCN(C(=O)CN4C(=O)c5ccccc5C4=O)CC3)c3ccccc23)cc1,25*,-3,0,0,7,
Cc1ccc(NC2c3ccccc3C(=O)N2c2cccnc2)cc1 (stereo not drawn),-1,2,0,-2,x,
CCc1cc2c(C)ccc(C)c2nc1SCC(=O)Nc1c[nH]c(=O)[nH]c1=O,53*,-29,3,6,44*,RORg counter=>40
COC(=O)Cn1cnc2c(cnn2-c2ccc(OC)cc2)c1=O,-3,-45,3,-1,x,
CCOC(=O)c1cc(-c2cc(OC)c(OC)c(OC)c2)nc2c1c(=O)[nH]c(=O)n2Cc1ccccc1,23*,-8,1,0,9,
O=C(Nc1ccccc1)C1=C(Nc2ccccc2)CSC1,3,-20,x,0,x,
Cc1cc(C)c2nc(SCC(=O)Nc3cc(C)on3)c(C)cc2c1,11,-11,0,0,x,
O=C(CCc1c[nH]c2ccccc12)NCCc1ccc2c(c1)OCCO2,28*,-14,3,0,32*,RORg counter=i
CCOC(=O)c1sc(NC(=S)NC(=O)c2ccccc2)nc1C,20*,-112,-2,0,0,
COC(=O)CCC(=O)Nc1sc(C)c(C)c1C(N)=O,0,-24,3,2,x,
Nc1c(-c2cccs2)cnc2c(-c3ccc(F)cc3)cnn12,35*,-168,0,-2,6,
CCOC(=O)Cn1nnc2c(sc3nc4c(c(-c5ccc(Cl)cc5)c32)CCC4)c1=O,-3,-9,2,-1,x,
Cc1nc(NCCc2ccc(Cl)cc2)c2nnn(Cc3ccccc3)c2n1,40*,-19,-1,-1,35*,RORg counter=i
SMILES,Rev-erbA mod,NR2E3 ag-1,NR2E3 ag-2,PG9 binder,NR1D1 mod conf,others
CNC(=O)COC(=O)c1cc2c(C)nn(-c3ccc(F)cc3)c2s1,17*,14,0,1,14,
CC(C)n1nnnc1C1c2ccccc2C(=O)N1Cc1ccco1 (stereo not drawn),2,20,x,0,x,
CC(=O)c1cccc(S(=O)(=O)N2CCN(c3nc4cc(C)cc(C)c4cc3C#N)CC2)c1,174*,-4,1,0,137*,
COc1c(F)c(F)c(C(=O)Nc2ccc(-c3nc4ccccc4[nH]3)cc2)c(F)c1F,-2,-15,0,0,x,
COc1ccc2c(C)cc(SCC(=O)Nc3ccc(Cl)cn3)nc2c1,55*,-1,-2,-2,16,
CN(CCC#N)c1ccc(/C=C(\C#N)c2ccccn2)cc1,71*,-116,2,-2,75*,RORg counter=>40
CN(C(=O)c1ccccc1OCC(=O)Nc1ccc(Br)cc1)c1ccccc1,-1,x,x,x,x,
CC1(C(=O)NC2CCCC2)CCC(=O)N1CCc1c[nH]c2ccccc12 (stereo not drawn),1,14,x,-1,x,
O=c1cc(CN(Cc2ccccc2)Cc2ccccc2)c2ccccc2o1,22*,-14,x,-1,9,
Cc1cc(NC(=O)COc2ccc3c(C)c(C)c(=O)oc3c2)no1,-1,-3,x,-2,x,
CCCCc1nc2sc3c(SCCN(C)C)ncnc3c2c2c1CCC2,31*,2,1,0,47*,RORg counter=>40
COc1ccc2c(c1)CNC2CS(=O)(=O)NCc1ccccc1 (stereo not drawn),-7,x,x,x,x,
O=c1[nH]cnc2cc(-c3ccc(Br)cc3)sc12,26*,-72,6,6,8,
O=C(CSc1nnc(-c2ccccc2)n1Cc1ccco1)Nc1ccc(OCc2ccccc2)cc1,4,x,x,x,x,
COc1ccc(CNc2ccc(Cl)cc2)cc1Cn1ccnc1,-4,21,-3,2,x,
CCCCc1nnn2c1C1c3cc(-c4cccnc4)ccc3CCN1C(=O)C2 (stereo not drawn),0,x,x,0,x,
CCc1nnc(NC(=O)CSc2nc3cc4c(cc3cc2CC)OCCO4)s1,90*,-9,2,2,36*,RORg counter=>40
CC(C)CC(=O)Nc1cccc(-c2nc3ccccc3o2)c1,33*,-25,0,3,26*,
Cc1cccc(C)c1NC(=O)C1C(c2ccc3c(c2)OCO3)=Nc2ccccc2N1C(=O)c1cccc2ccccc12 (stereo not drawn),29*,x,x,-2,17*,
C=CCN1C(C(=O)OC)CN(Cc2cn(Cc3ccc(C)cc3)nn2)CCS1(=O)=O (stereo not drawn),-7,x,x,x,x,
COc1ccc(Cc2nc3ccccc3n2CC(=O)N/N=C/c2ccc(C)cc2O)cc1OC,34*,-26,-1,-1,45*,RORg counter=>40
O=C(CN1C(=O)c2ccccc2C1=O)N1CCN(c2nnc(-c3ccccc3)c3ccccc23)CC1,29*,-7,-1,5,8,
CCC(=O)Nc1c(S(=O)(=O)c2ccccc2)c2nc3ccccc3nc2n1C(C)c1ccccc1 (stereo not drawn),-6,-3,1,0,x,
